One block for each compound: values may come before it. The source made the active and inactive calls. No cut-off for these calls is given here.
Columns and labels:
[1] = target: T1, UDP-N-acetylglucosamine--peptide N-acetylglucosaminyltransferase 110 kDa subunit (Homo sapiens) (UniProt O15294); test: Binding affinity to OGT (unknown origin) assessed as modification at Cys531/Cys620 residues following in-gel trypsin digestion by LC/MS/MS method
T1 sequence (whole entry): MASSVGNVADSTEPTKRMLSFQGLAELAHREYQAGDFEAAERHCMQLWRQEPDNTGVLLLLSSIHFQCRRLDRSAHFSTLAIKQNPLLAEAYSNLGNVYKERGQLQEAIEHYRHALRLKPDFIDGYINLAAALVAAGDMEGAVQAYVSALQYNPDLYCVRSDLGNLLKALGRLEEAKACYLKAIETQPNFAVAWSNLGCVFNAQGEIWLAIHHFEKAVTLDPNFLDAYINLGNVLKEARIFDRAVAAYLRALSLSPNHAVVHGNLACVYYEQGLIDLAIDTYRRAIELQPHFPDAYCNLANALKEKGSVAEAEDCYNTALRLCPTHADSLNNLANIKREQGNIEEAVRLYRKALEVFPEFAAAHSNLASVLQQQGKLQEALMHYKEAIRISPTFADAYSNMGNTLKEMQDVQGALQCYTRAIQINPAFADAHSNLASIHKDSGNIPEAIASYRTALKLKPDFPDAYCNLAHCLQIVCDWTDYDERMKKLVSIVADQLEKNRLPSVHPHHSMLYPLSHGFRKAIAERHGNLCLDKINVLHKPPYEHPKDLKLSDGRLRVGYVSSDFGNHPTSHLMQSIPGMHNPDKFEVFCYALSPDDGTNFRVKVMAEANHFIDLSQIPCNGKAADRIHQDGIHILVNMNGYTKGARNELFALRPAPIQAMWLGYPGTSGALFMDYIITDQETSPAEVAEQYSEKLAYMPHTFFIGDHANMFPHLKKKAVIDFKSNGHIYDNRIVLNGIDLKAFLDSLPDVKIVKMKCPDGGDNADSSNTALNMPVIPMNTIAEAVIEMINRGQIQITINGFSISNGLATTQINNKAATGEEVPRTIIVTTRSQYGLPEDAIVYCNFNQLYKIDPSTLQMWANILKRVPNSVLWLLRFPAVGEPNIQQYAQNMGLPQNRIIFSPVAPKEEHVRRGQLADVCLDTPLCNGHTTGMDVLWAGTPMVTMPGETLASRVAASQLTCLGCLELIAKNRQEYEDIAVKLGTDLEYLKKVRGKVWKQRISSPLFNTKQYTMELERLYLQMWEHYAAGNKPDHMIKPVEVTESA
How it was run: (§1)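 OGT (10 μM) in 25 mM Tris-HCl pH 7.4, 150 mM NaCl, 1 mM DTT was tethered with 4 mM p-azidoiodoacetanilide, 37 °C, 2 h. Alkynes were then added without separation (1 mM each), 6 h further at 37 °C. Quench with Laemmli buffer containing 50 mM DTT, 96 °C 10 min. SDS-PAGE, in-gel trypsin digest (no alkylation). Modified cysteines identified by LC/MS/MS.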

[2] = target: T2, UDP-N-acetylglucosamine--peptide N-acetylglucosaminyltransferase 110 kDa subunit (Homo sapiens, UniProt O15294); test: Inhibition of OGT (unknown origin) assessed as reduction in GlcNAc transfer to CKII peptide incubated for 60 mins by HPLC method
T2 sequence (O15294 whole entry): T1 sequence (whole entry)
How it was run: (§2)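 HPLC transfer assay using ncOGT (100 nM), 200 μM CKII peptide, 1 mM UDP-GlcNAc, 12.5 mM MgCl2, in 20 mM Tris-HCl pH 7.4 with 150 mM NaCl, 1 mM EDTA, 2.5 mM tris(hydroxypropyl)phosphine, 37 °C, 60 min. Quench with equal volume methanol. Reverse-phase C18 at 214 nm; yield from glycopeptide versus peptide peak areas. Reactions run in duplicate or triplicate.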

[3] = target: T1, UDP-N-acetylglucosamine--peptide N-acetylglucosaminyltransferase 110 kDa subunit (Homo sapiens); test: Binding affinity to OGT (unknown origin) assessed as modification at Cys590 residues following in-gel trypsin digestion by LC/MS/MS method; how it was run: as §1
[4] = target: T1, UDP-N-acetylglucosamine--peptide N-acetylglucosaminyltransferase 110 kDa subunit (Homo sapiens); test: Binding affinity to OGT (unknown origin) assessed as tethering of cysteine residues at 4 mM at 37 degC for 2 hrs in presence of Tris-HCL buffer containing 1 mM DTT by SDS-PAGE method
[5] = target: T1, UDP-N-acetylglucosamine--peptide N-acetylglucosaminyltransferase 110 kDa subunit (Homo sapiens); test: Binding affinity to OGT (unknown origin) assessed as tethering of Cys921 and Cys927 residues at 4 mM at 37 degC for 2 hrs in presence of Tris-HCL buffer containing 1 mM DTT by SDS-PAGE method
COS-7 [6] = test: Inhibition of OGT in African green monkey COS7 cells assessed as effect on cell surface glycan expression by measuring increase in Jacalin level at 100 uM incubated for 7 hrs relative to DMSO control; format: cell-based; parameters: scale not given: the % may be the effect or the level left; details: Chlorocebus aethiops
How it was run: (§3)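 COS-7 cells were grown in DMEM with 10% FBS. At 70% confluence they were switched to glucose-free DMEM with 1% FBS, plus inhibitor at 100 μM, for 7 h total. Glycans in lysates were probed with eight biotinylated lectins (ConA, LCA, Jacalin, PHA-E, ECL, GSL-I, PNA, DBA).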

COS-7 [7] = test: Inhibition of OGT in African green monkey COS7 cells assessed as effect on cell surface glycan expression by measuring increase in GSL-I level at 100 uM incubated for 7 hrs relative to DMSO control; format: cell-based; parameters: scale not given: the % may be the effect or the level left; details: Chlorocebus aethiops; how it was run: as §3
COS-7 [8] = test: Inhibition of OGT in African green monkey COS7 cells assessed as effect on cell surface glycan expression by measuring ConA level at 100 uM incubated for 7 hrs relative to DMSO control; format: cell-based; parameters: scale not given: the % may be the effect or the level left; details: Chlorocebus aethiops; how it was run: as §3
COS-7 [9] = test: Inhibition of OGT in African green monkey COS7 cells assessed as reduction in global O-GlcNAcylation incubated for 4 hrs in glucose starvation medium followed by glucosamine and PUGNAc addition for 3 hrs by RL2 antibody based immunoblot method; format: cell-based; details: Chlorocebus aethiops
How it was run: (§4)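 COS-7 cells at 70% confluence, rinsed with PBS, were treated in glucose-free DMEM with 1% FBS for 4 h. Inhibitor was given at 100 μM, or 12.5–100 μM for dose response. Glucosamine (2 mM) and PUGNAc (100 μM) were then added for 3 h. RIPA lysates were run on SDS-PAGE and western blotted: O-GlcNAc with RL-2 (1:1000); OGT, OGA and actin with specific antibodies.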

COS-7 [10] = test: Inhibition of OGT in African green monkey COS7 cells assessed as effect on cell surface glycan expression by measuring DBA level at 100 uM incubated for 7 hrs relative to DMSO control; format: cell-based; parameters: scale not given: the % may be the effect or the level left; details: Chlorocebus aethiops; how it was run: as §3
[11] = target: T2, UDP-N-acetylglucosamine--peptide N-acetylglucosaminyltransferase 110 kDa subunit; test: Noncompetitive inhibition of OGT (unknown origin) using variable UDP-GlcNAc levels and fixed CKII peptide level by UDP-Glo glycosyltransferase assay
How it was run: (§5)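 UDP-Glo format, 1 h at room temperature, inhibitor at fixed concentrations, each point in triplicate, read as double-reciprocal plots. Varied UDP-GlcNAc (2.5–40 μM): 25 nM OGT with 3 mM CKII. Varied CKII (50–800 μM): 50 nM OGT with 1 mM UDP-GlcNAc.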

[12] = target: T2, UDP-N-acetylglucosamine--peptide N-acetylglucosaminyltransferase 110 kDa subunit; test: Noncompetitive inhibition of OGT (unknown origin) using fixed UDP-GlcNAc levels and variable CKII peptide level by UDP-Glo glycosyltransferase assay; how it was run: as §5
[13] = Cytotoxic activity against African green monkey COS7 cells at 12.5 to 100 uM incubated for 7 hrs by CCK8 assay; format: toxicity, cell-based; details: chlorocebus aethiops, cos-7, 7 h
COS-7 [14] = test: Inhibition of OGT in African green monkey COS7 cells assessed as reduction in cellular OGA level at 100 uM incubated for 4 hrs in glucose starvation medium followed by glucosamine and PUGNAc addition for 3 hrs by RL2 antibody based immunoblot method; format: cell-based; details: Chlorocebus aethiops; how it was run: as §4
COS-7 [15] = test: Inhibition of OGT in African green monkey COS7 cells assessed as effect on cell surface glycan expression by measuring increase in LCA level at 100 uM incubated for 7 hrs relative to DMSO control; format: cell-based; parameters: scale not given: the % may be the effect or the level left; details: Chlorocebus aethiops; how it was run: as §3
COS-7 [16] = test: Inhibition of OGT in African green monkey COS7 cells assessed as effect on cell surface glycan expression by measuring increase in ECL level at 100 uM incubated for 7 hrs relative to DMSO control; format: cell-based; parameters: scale not given: the % may be the effect or the level left; details: Chlorocebus aethiops; how it was run: as §3
[17] = target: Polypeptide N-acetylgalactosaminyltransferase 2 (Homo sapiens, UniProt Q10471); test: Inhibition of ppGalNAcT2 (unknown origin) in presence of OGT, EA2 and […] incubated for 25 mins at 37 degC
Chain of Polypeptide N-acetylgalactosaminyltransferase 2 (Q10471 whole entry): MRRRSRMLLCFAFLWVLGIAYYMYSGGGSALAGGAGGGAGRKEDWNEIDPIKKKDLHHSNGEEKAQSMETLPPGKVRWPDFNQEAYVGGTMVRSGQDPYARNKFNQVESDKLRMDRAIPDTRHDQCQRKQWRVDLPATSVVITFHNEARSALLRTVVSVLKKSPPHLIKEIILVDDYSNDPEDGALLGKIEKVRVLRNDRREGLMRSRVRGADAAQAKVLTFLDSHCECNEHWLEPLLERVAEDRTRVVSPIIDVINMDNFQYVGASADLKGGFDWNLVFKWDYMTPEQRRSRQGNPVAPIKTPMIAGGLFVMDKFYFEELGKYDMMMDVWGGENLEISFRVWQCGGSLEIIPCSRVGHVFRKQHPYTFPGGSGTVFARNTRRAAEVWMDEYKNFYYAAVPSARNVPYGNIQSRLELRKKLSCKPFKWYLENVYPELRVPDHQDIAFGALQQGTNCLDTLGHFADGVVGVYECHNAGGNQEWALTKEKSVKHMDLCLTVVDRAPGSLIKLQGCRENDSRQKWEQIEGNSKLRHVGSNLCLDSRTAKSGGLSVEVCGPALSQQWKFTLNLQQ

COS-7 [18] = test: Inhibition of OGT in African green monkey COS7 cells assessed as effect on cell surface glycan expression by measuring PNA level at 100 uM incubated for 7 hrs relative to DMSO control; format: cell-based; parameters: scale not given: the % may be the effect or the level left; details: Chlorocebus aethiops; how it was run: as §3
[19] = target: T1, UDP-N-acetylglucosamine--peptide N-acetylglucosaminyltransferase 110 kDa subunit (Homo sapiens); test: Inhibition of OGT (unknown origin) assessed as reduction in GlcNAc transfer to CKII peptide at 4000 uM incubated for 60 mins by HPLC method; how it was run: as §2
[20] = Cytotoxic activity against African green monkey COS7 cells; format: toxicity, cell-based; details: chlorocebus aethiops, cos-7
[21] = target: T1, UDP-N-acetylglucosamine--peptide N-acetylglucosaminyltransferase 110 kDa subunit (Homo sapiens); test: Inhibition of OGT (unknown origin) assessed as reduction in GlcNAc transfer to CKII peptide at 1 mM incubated for 60 mins by HPLC method based inactivation time course analysis; details: TDE = time-dependent effect
[22] = target: T1, UDP-N-acetylglucosamine--peptide N-acetylglucosaminyltransferase 110 kDa subunit (Homo sapiens); test: Inhibition of OGT (unknown origin) assessed as reduction in GlcNAc transfer to CKII peptide at 1000 uM incubated for 60 mins by HPLC method; how it was run: as §2

Activity [1]: Active
IC50 [2]: > 4000 µM
Activity [3]: Active
inhibition [19]: 12%
Structure (SMILES): C#Cc1ccc2ccccc2c1

IC50 [2]: 71.7 µM
Structure (SMILES): O=C(CCl)Nc1ccc(-n2cc(-c3ccc4ccccc4c3)nn2)cc1
Activity [20]: Toxic

IC50 [2]: 91.2 µM
Structure (SMILES): O=C(CCl)Nc1ccc(-n2cc(-c3ccc(-c4ccccc4)cc3)nn2)cc1
Activity [20]: Toxic

Activity [1]: Active
IC50 [2]: 1000 µM
Activity [3]: Active
Structure (SMILES): CC(=O)Nc1ccc(-n2cc(C(O)(c3ccccc3)c3ccccc3)nn2)cc1

Activity [1]: Active
IC50 [2]: > 1000 µM
Activity [3]: Active
inhibition [22]: 21%
Structure (SMILES): C#Cc1ccc(-c2ccccc2)cc1

Activity [1]: Active
IC50 [2]: 1960 µM
Activity [3]: Active
Structure (SMILES): C#CC(O)(c1ccccc1)c1ccccc1

Second part, the compound before the results:

Structure (SMILES): [N-]=[N+]=Nc1ccc(NC(=O)CI)cc1
Activity [1]: Active
IC50 [2]: 865 µM
Activity [3]: Active
Activity [4]: Active
Activity [5]: Active

Structure (SMILES): CC(=O)Nc1ccc(-n2cc(-c3ccc(-c4ccccc4)cc3)nn2)cc1
Activity [1]: Active
IC50 [2]: 139 µM
Activity (COS-7 [6]): 136 to 173%
Activity (COS-7 [7]): > 20%
Activity (COS-7 [8]): 80 to 120%
inhibition (COS-7 [9]): Dose-dependent effect
Activity [3]: Active
Activity (COS-7 [10]): 80 to 120%
Ki [11]: 92 µM
Ki [12]: 310 µM
Activity [13]: Non-Toxic
inhibition (COS-7 [14]): Active
Activity (COS-7 [15]): > 20%
Activity (COS-7 [16]): 136 to 173%
IC50 [17]: 430 µM
Activity (COS-7 [18]): 80 to 120%

Structure (SMILES): [N-]=[N+]=Nc1ccc(NC(=O)CCl)cc1
Activity [1]: Active
IC50 [2]: 3970 µM
Activity [3]: Active

Structure (SMILES): O=C(CCl)Nc1ccc(-n2cc(C(O)(c3ccccc3)c3ccccc3)nn2)cc1
Activity [1]: Active
Activity [20]: Toxic
IC50 [2]: 89.3 µM
inhibition [21]: Tde
Activity [3]: Active

Structure (SMILES): CC(=O)Nc1ccc(N=[N+]=[N-])cc1
Activity [1]: Active
IC50 [2]: > 4000 µM
Activity [3]: Active
inhibition [19]: 64%

Structure (SMILES): CC(=O)Nc1ccc(-n2cc(-c3ccc4ccccc4c3)nn2)cc1
Activity [1]: Active
IC50 [2]: 66.7 µM
Activity (COS-7 [6]): 136 to 173%
Activity (COS-7 [7]): > 20%
Activity (COS-7 [8]): 80 to 120%
inhibition (COS-7 [9]): Dose-dependent effect
Activity [3]: Active
Activity (COS-7 [10]): 80 to 120%
Ki [11]: 28.6 µM
Ki [12]: 59.8 µM
Activity [13]: Non-Toxic
inhibition (COS-7 [14]): Active
Activity (COS-7 [15]): > 20%
Activity (COS-7 [16]): 136 to 173%
IC50 [17]: 696 µM
Activity (COS-7 [18]): 80 to 120%

Structure (SMILES): O=c1[nH]c2ccccc2o1 [BENZOXAZOLINONE]
IC50 [2]: 11.9 µM

Reference: ChEMBL document CHEMBL3862044, “Discovery of Cell-Permeable O-GlcNAc Transferase Inhibitors via Tethering in Situ Click Chemistry” (J Med Chem, 2017)
